As usually defined, the half-life is the time needed for the level to fall by half in the phase considered.

Here are results for 12 compounds from ChEMBL document CHEMBL1124554, “Chemical delivery systems for some penicillinase-resistant semisynthetic penicillins” (J Med Chem, 1989).

Data set [1] is described as follows: Half-life in phosphate buffer (0.05 M, mu = 0.15) at 30 degree Celsius with pH 7.45. Type of data set: ADME. Put shortly:
(§1)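 DMSO stock added to 10 mL phosphate buffer (0.05 M, μ = 0.15) at the stated pH. Timed samples were analyzed by HPLC, with UV detection at 360 nm for dihydro CDS forms and 260 nm for quaternary salts. Pseudo-first-order disappearance rate constants came from linear regression of log peak height versus time, and half-lives were derived from them.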

Data set [2] can be described thus: Half-life in phosphate buffer (0.05 M, mu = 0.15) at 30 degree Celsius with pH 7.79. Type of data set: ADME. The essentials:
as §1

A short description of data set [3]: Half-life in phosphate buffer (0.05 M, mu = 0.15) at 30 degree Celsius with pH 8.14. Type of data set: ADME. Put shortly:
as §1

Data set [4] is described as follows: Half-life in phosphate buffer (0.05 M, mu = 0.15) at 30 degree Celsius with pH 6.93. Type of data set: ADME. Put shortly:
as §1

A short description of data set [5]: Second-order oxidation rate constant determined using ferricyanide. Type of data set: ADME. The essentials:
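Chemical oxidation with ferricyanide was run under pseudo-first-order conditions, with Fe(CN)6^3- in large excess over the CDS and pH held constant. Pseudo-first-order rates were measured at several ferricyanide concentrations, and the second-order constant (M^-1 s^-1) was derived from them.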

The nature of data set [6]: Lipophilicity was determined by reversed-phase HPLC. The settings on record: extrapolated to 100% water.
A short description of data set [7]: Half-life at pH 7.4 in rat 10% brain homogenate. Type of data set: ADME. Put shortly: (§2)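 Fresh rat whole blood, or rat brain homogenized to 10% (w/v) in pH 7.4 phosphate buffer (1/20 M), spiked from DMSO stock to 40 μM final and held at 37 °C. Timed samples were extracted three times with 8% DMSO in acetonitrile, centrifuged, filtered and analyzed by HPLC. Pseudo-first-order rate constants came from log peak height versus time. Values are means of two determinations.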

Data set [8] can be described thus: Half-life at pH 7.4 in rat blood. Type of data set: ADME, organism-based. The essentials: as §2
Data set [9] can be described thus: Half-life in phosphate buffer (0.05 M, mu = 0.15) at 30 degree Celsius with pH 6.15. Type of data set: ADME. The essentials: as §1
Data set [10] is described as follows: Half-life in phosphate buffer (0.05 M, mu = 0.15) at 30 degree Celsius and pH 7.45. Type of data set: ADME. Put shortly: as §1
Data set [11] in a line: Half-life at pH 7.4 in human blood. Type of data set: ADME, organism-based. Put shortly:
(§3)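 Freshly collected rabbit or human whole blood, spiked from DMSO stock to 40 μM final and kept at 37 °C. Timed samples were extracted three times with 8% DMSO in acetonitrile, centrifuged, filtered and analyzed by HPLC. Pseudo-first-order rate constants came from linear regression of log peak height versus time.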

Data set [12] can be described thus: Half-life in phosphate buffer (0.05 M, mu = 0.15) at 30 degree Celsius and pH 6.15. Type of data set: ADME. The essentials:
as §1

Data set [13] in a line: Half-life at pH 7.4 in rabbit blood. Type of data set: ADME, organism-based, Oryctolagus cuniculus. Put shortly:
as §3

Data set [14] is described as follows: Half-life in phosphate buffer (0.05 M, mu = 0.15) at 30 degree Celsius and pH 6.93. Type of data set: ADME. Put shortly: as §1
Data set [15] is described as follows: (§4) Concentration of compound after 5 minutes in rabbit blood. Type of data set: ADME, organism-based, Oryctolagus cuniculus.
The species entered for data set [16] is Rattus norvegicus. The experiment in a line: Concentration of compound after 3 minutes in rat blood. Type of data set: functional, organism-based.
Data set [17] is described as follows: Concentration of compound after 10 minutes in rabbit blood. Type of data set: ADME, organism-based, Oryctolagus cuniculus.
The species named for data set [18] is Oryctolagus cuniculus. The experiment in a line: Concentration of compound after 10 min in rabbit blood. Type of data set: functional, organism-based. Put shortly:
(§5)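 Oxacillin at 20 mg/kg, or an equimolar dose of its CDS, given i.v. to male Sprague-Dawley rats (tail vein) or male New Zealand albino rabbits (ear vein). Vehicle was water/ethanol/propylene glycol at 20 mg/mL. Samples were rat trunk blood after decapitation or rabbit ear-vein blood, with brain removed and frozen. Oxacillin was assayed by B. subtilis ATCC 6633 paper-disk diffusion and by HPLC. Values are means of two determinations.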

The species entered for data set [19] is Oryctolagus cuniculus. Description: Concentration of compound after 5 minutes in rabbit brain. Type of data set: functional, organism-based. Put shortly: as §5
Data set [20] is filed under the species Oryctolagus cuniculus. The data set is described as §4. Type of data set: functional, organism-based. Put shortly: as §5
Data set [21] is filed under the species Oryctolagus cuniculus. The experiment in a line: Concentration of compound after 10 min in rabbit brain. Type of data set: functional, organism-based. The essentials:
as §5

The species named for data set [22] is Rattus norvegicus. The experiment in a line: Concentration of compound after 3 minutes in rat brain. Type of data set: functional, organism-based. The essentials: as §5
A short description of data set [23]: Half-life in phosphate buffer (0.05 M, mu = 0.15) at 30 degree Celsius with pH 7.43. Type of data set: ADME. Put shortly: as §1
Data set [24] can be described thus: Half-life in phosphate buffer (0.05 M, mu = 0.15) at 30 degree Celsius with pH 7.73. Type of data set: ADME. The essentials: as §1
Data set [25] in a line: Half-life in phosphate buffer (0.05 M, mu = 0.15) at 30 degree Centigrade with pH 6.88. Type of data set: ADME. The essentials:
as §1

The nature of data set [26]: Half-life in phosphate buffer (0.05 M, mu = 0.15) at 30 degree Celsius with pH 6.07. Type of data set: ADME. The essentials:
as §1

The nature of data set [27]: Half-life in phosphate buffer (0.05 M, mu = 0.15) at 30 degree Celsius with pH 8.05. Type of data set: ADME. Put shortly: as §1
Data set [28] is filed under the species Oryctolagus cuniculus. Description: Half-life at pH 7.4 in rabbit blood; Compound insoluble. Type of data set: ADME, organism-based. Put shortly: as §3
The species named for another data set is Homo sapiens. Description: Half-life at pH 7.4 in human blood; Compound insoluble. Type of data set: ADME, organism-based. The essentials:
as §3

For the compound `Cc1onc(-c2c(Cl)cccc2Cl)c1C(=O)NC1C(=O)N2C1SC(C)(C)[C@@H]2C(=O)OCOC(=O)C1=CN(C)C=CC1` (some centres not stated), the half-life in [1] was 1030 min; in data set [2] it was 932 min; in [3], 598 min; in data set [4], 1010 min; in data set [7], 12.6 min; in [8], 4.1 min. This compound also gave a half-life in data set [9] of 464 min. Besides, the ko in data set [5] is 0.23 M⁻¹ s⁻¹. For the same compound, the Log k in data set [6] is reported as 3.41.

`COc1cccc(OC)c1C(=O)NC1C(=O)N2C1SC(C)(C)[C@@H]2C(=O)OCOC(=O)C1=CN(C)C=CC1` (some centres not stated): the half-life amounted to 134 min in [10]; 103 min in [2]; 116 min in data set [11]; 130 min in data set [12]; 10.7 min in data set [13]; 55.7 min in [3]. Further, the half-life is 238 min in data set [14], 8 min in [7] and 0.2 min in data set [8]. The compound further gave a ko in [5] of 0.701 M⁻¹ s⁻¹. For the same compound, in data set [6], the Log k is given as 2.28.

`Cc1onc(-c2ccccc2)c1C(=O)N[C@@H]1C(=O)N2[C@@H]1SC(C)(C)[C@@H]2C(=O)[O-].[Na+]` had a concentration at 5 min in data set [15] of 15.3 µg/mL. This compound also yielded a Concentration in the data set listed under Rattus norvegicus [16] of 41.1 µg/mL. Besides, in data set [6], the Log k is 1.868. This compound registered a concentration at 10 min in data set [17] of 9.1 µg/mL.

As for `Cc1onc(-c2ccccc2)c1C(=O)NC1C(=O)N2C1SC(C)(C)[C@@H]2C(=O)OCOC(=O)C1=CN(C)C=CC1` (some centres not stated), the half-life in data set [1] came out at 196 min; in data set [2] it was 172 min; in data set [11] it was 7.5 min; in data set [13], 23.7 min; in [3], 100 min; in [4] it was 277 min. The half-life in data set [7] turned out to be 5.4 min; in data set [8], 1.1 min; in [9], 249 min. Also, the Concentration in the data set filed under Oryctolagus cuniculus [18] amounted to 2.2 µg/mL; in the data set listed under Oryctolagus cuniculus [19] it was 0.3 µg/mL; in the data set listed under Rattus norvegicus [16], 26.2 µg/mL; in the data set filed under Oryctolagus cuniculus [20], 4.6 µg/mL; in the data set filed under Oryctolagus cuniculus [21] it was 0.3 µg/mL; in the data set listed under Rattus norvegicus [22] it was 2.1 µg/mL. In data set [5], this compound showed a ko of 0.48 M⁻¹ s⁻¹. The Log k in data set [6] is reported as 2.82.

As for `Cc1onc(-c2c(Cl)cccc2Cl)c1C(=O)NC1C(=O)N2C1SC(C)(C)[C@@H]2C(=O)OCOC(=O)c1ccc[n+](C)c1.[I-]` (some centres not stated), the half-life in data set [23] came out at 3.9 min; in data set [24], 2.9 min; in [25], 14.7 min; in [7] it was 1 min; in data set [8], 0.7 min; in data set [26], 44.4 min.

Consider `Cc1onc(-c2c(Cl)cccc2Cl)c1C(=O)NC1C(=O)N2C1SC(C)(C)[C@@H]2C(=O)[O-].[Na+]` (some centres not stated), for which, in data set [6], the Log k is given as 2.435.

For `Cc1onc(-c2ccccc2Cl)c1C(=O)NC1C(=O)N2C1SC(C)(C)[C@@H]2C(=O)[O-].[Na+]` (some centres not stated), the Log k in [6] is given as 2.097.

As for `Cc1onc(-c2ccccc2Cl)c1C(=O)NC1C(=O)N2C1SC(C)(C)[C@@H]2C(=O)OCOC(=O)C1=CN(C)C=CC1` (some centres not stated), the half-life amounted to 377 min in [1]; 305 min in data set [2]; 165 min in data set [3]; 506 min in [4]; 10 min in data set [7]; 3.8 min in data set [8]. The compound further registered a half-life in data set [9] of 350 min. In [5], this compound showed a ko of 0.36 M⁻¹ s⁻¹. In data set [6], the Log k is 3.06.

As for `Cc1onc(-c2ccccc2)c1C(=O)NC1C(=O)N2C1SC(C)(C)[C@@H]2C(=O)OCOC(=O)c1ccc[n+](C)c1.[I-]` (some centres not stated), the half-life in data set [27] is 1.1 min; in data set [23], 3.4 min; in data set [24] it was 1.9 min; in data set [25], 10.3 min; in data set [7], 1.2 min; in data set [8], 0.7 min. In data set [26], this compound had a half-life of 49 min.

Regarding `COc1cccc(OC)c1C(=O)NC1C(=O)N2C1SC(C)(C)[C@@H]2C(=O)OCOC(=O)c1ccc[n+](C)c1.[I-]` (some centres not stated), the half-life came out at 1 min in data set [27]; 3.6 min in data set [23]; 2 min in [24]; 12 min in data set [25]; 1.1 min in data set [7]; 1 min in [8]. Moreover, the half-life in data set [26] came to 58.6 min. For the same compound, the T1/2 entry in the data set filed under Oryctolagus cuniculus [28] and in the data set filed under Homo sapiens was “Insoluble” each time.

Consider `COc1cccc(OC)c1C(=O)N[C@@H]1C(=O)N2[C@@H]1SC(C)(C)[C@@H]2C(=O)[O-].[Na+]`, for which, in data set [6], the Log k is listed as 0.658.

On to `Cc1onc(-c2ccccc2Cl)c1C(=O)NC1C(=O)N2C1SC(C)(C)[C@@H]2C(=O)OCOC(=O)c1ccc[n+](C)c1.[I-]` (some centres not stated), for which the half-life in [27] was 1 min; in [23], 3.5 min; in [24], 2.1 min; in data set [25] it was 11.3 min; in data set [7], 1.1 min; in data set [8] it was 0.6 min. This compound also had a half-life in data set [26] of 56 min.
